One may read the IC50 as the concentration needed to halve the response being measured. A low value points to higher potency. The term inhibition denotes the relative decrease from the control value, in per cent. A high value points to a strong effect.

The source made the active and inactive calls. No cut-off for these calls is given here.

For assay [1], the target named is Tubulin. Briefly: Inhibition of tubulin polymerization. Type of assay: protein-complex assay, Homo sapiens. The method, boiled down:
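Tubulin at 10 µM in 0.8 M monosodium glutamate pH 6.6 with varying drug, preincubated 15 min at 30 °C, then chilled on ice. Assembly started with 0.4 mM GTP and followed as turbidity at 350 nm for 20 min at 30 °C. IC50 taken from the extent of assembly.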

For another assay, the system named is MCF7. Briefly: Growth inhibition of human MCF7 cells after 48 hrs. Particulars: MCF7, 48 h. Type of assay: functional, cell-based.
The target of another assay is Tubulin (Homo sapiens) (UniProt P68371+Q9H4B7+P0DPH7+P68366+Q13509+Q71U36+P04350+Q3ZCM7+P07437+P68363+Q9BQE3+Q6PEY2+Q13885+Q9BVA1+Q9BUF5). Briefly: Inhibition of [3H]colchicine binding to tubulin at 5 uM. Type of assay: protein-complex assay.
Assay [2] has as its target Tubulin. Briefly: Displacement of MTC from tubulin. The class given is protein-complex assay, Homo sapiens.
The test system of assay [3] is HeLa. Briefly: Induction of apoptosis in HeLa cells assessed as PARP1 ceavage at 100 uM. Particulars: Homo sapiens. Type of assay: functional, cell-based. The method, boiled down: (§1)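 HeLa cells given 10 µM for 24 h, or 100 µM for 3 h followed by 24 h recovery. Total extracts from 2.5 × 10⁶ cells analysed by western blot with anti-PARP-1 mAb C-2-10 and an HRP anti-mouse secondary, ECL detection. PARP-1 proteolysis taken as the marker of caspase activation.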

The subject of assay [4] is HeLa. Briefly: Cell cycle arrest in HeLa cells assessed as accumulation at G2/M phase at 10 uM after 24 hrs. Type of assay: functional, Homo sapiens. Put shortly:
(§2)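 HeLa cells in DMEM with 10% FCS, 37 °C, 5% CO2. Subconfluent cells trypsinized, seeded at 2.5 × 10⁵ cells/mL and exposed to 10 µM for 24 h (0.1% DMSO in parallel samples). Harvested either at once or after another 24 h in drug-free medium. Ethanol-fixed, stained with propidium iodide plus RNase A, ≥10 000 cells flow-analysed. Values are % of cells per phase; one typical experiment.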

The subject of assay [5] is HeLa. Briefly: Cell cycle arrest in HeLa cells assessed as accumulation of A0 sub-G1 DNA content at 10 uM after 24 hrs with further incubation in drug free medium for 24 hrs. The class given is functional, Homo sapiens. Put shortly: as §2
Assay [6] deals with HeLa. Briefly: Cell cycle arrets in HeLa cells assessed as accumulation at G1 phase at 10 uM for 24 hrs with further incubation in drug free medium for 24 hrs. Type of assay: functional, Homo sapiens. Put shortly:
as §2

Assay [7] has as its system HeLa. Briefly: Cell cycle arrest in HeLa cells assessed as accumulation at G2/M phase at 10 uM after 24 hrs with furthur incubation in drug free medium for 24 hrs. The class given is functional, Homo sapiens. Put shortly: as §2
Assay [8] relates to HeLa. Briefly: Cell cycle arrest in HeLa cells assessed as accumulation at S phase at 10 uM after 24 hrs with further incubation in drug free medium for 24 hrs. The class given is functional, Homo sapiens. Put shortly: as §2
In assay [9] the test system is HeLa. Briefly: Cell cycle arrest in HeLa cells assessed as accumulation at >4C phase at 10 uM after 24 hrs. Type of assay: functional, Homo sapiens. The method, boiled down: as §2
Assay [10] concerns HeLa. Briefly: Cell cycle arrest in HeLa cells assessed as accumulation of A0 sub-G1 DNA content at 10 uM after 24 hrs. The class given is functional, Homo sapiens. The method, boiled down:
as §2

Assay [11] concerns HeLa. Briefly: Cell cycle arrets in HeLa cells assessed as accumulation at G1 phase at 10 uM after 24 hrs. Type of assay: functional, Homo sapiens. The method, boiled down:
as §2

Assay [12] deals with HeLa. Briefly: Cell cycle arrest in HeLa cells assessed as accumulation at >4C phase at 10 uM after 24 hrs with furthur incubation in drug free medium for 24 hrs. The class given is functional, Homo sapiens. The method, boiled down: as §2
Assay [13] concerns HeLa. Briefly: Cell cycle arrest in HeLa cells assessed as accumulation at S phase at 10 uM after 24 hrs. The class given is functional, Homo sapiens. Put shortly:
as §2

For assay [14], the system named is HeLa. Briefly: Induction of apoptosis in HeLa cells assessed as PARP1 ceavage at 10 uM. Type of assay: functional, cell-based. Particulars: Homo sapiens. The method, boiled down:
as §1

Turning to `COc1cc(Sc2c[nH]c3ccc(OCCOCc4ccccc4)cc23)cc(OC)c1OC`, the IC50 against Tubulin [1] is over 40 µM; in the assay on MCF7 it was 260 nM.

Compound `COc1ccc2[nH]cc(Sc3cc(OC)c(OC)c(OC)c3)c2c1` had an inhibition on Tubulin (Homo sapiens) of 61%. For the same compound, the IC50 on Tubulin [1] came to 4.1 µM; in the assay on MCF7 it was 22 nM. The Ka at Tubulin [2] came out at 3.05e+06 M⁻¹.

As to `Cc1cc(C)cc(Sc2c[nH]c3ccc(Cl)cc23)c1`, on Tubulin (Homo sapiens), the inhibition is 33%. For the same compound, the half-maximal inhibitory concentration (IC50) at Tubulin [1] was 9.4 µM; in the assay with MCF7, 1200 nM.

For the compound `COc1cc(Sc2c[nH]c3ccc(Cl)cc23)cc(OC)c1OC`, the inhibition on Tubulin (Homo sapiens) worked out at 51%. Moreover, the IC50 was 2.6 µM on Tubulin [1] and 77 nM in the assay with MCF7. This compound returned a Ka on Tubulin [2] of 810000 M⁻¹.

As to `COc1cc([C@@H]2c3cc4c(cc3[C@@H](O[C@@H]3O[C@@H]5CO[C@@H](C)O[C@H]5[C@H](O)[C@H]3O)[C@H]3COC(=O)[C@H]23)OCO4)cc(OC)c1O`, the outcome in the assay with HeLa [3] was Active.

On to `COc1cc(Sc2c[nH]c3ccc(N)cc23)cc(OC)c1OC`, for which the IC50 against Tubulin [1] was 13 µM; with MCF7 it was 260 nM.

`COC(=O)c1[nH]c2ccc(Cl)cc2c1Sc1cc(OC)c(OC)c(OC)c1` had a Ka on Tubulin [2] of 1.3e+06 M⁻¹.

As for `COC(=O)c1[nH]c2ccccc2c1Sc1cc(OC)c(OC)c(OC)c1`, the Ka at Tubulin [2] came to 570000 M⁻¹.

`COc1cc(Sc2c[nH]c3ccc(OCCO)cc23)cc(OC)c1OC` gave an inhibition at Tubulin (Homo sapiens) of 31%. Further, the values for the IC50 against Tubulin [1] and with MCF7 were 6.8 µM and 95 nM, respectively.

As for `COc1cc(Sc2c[nH]c3ccc(Br)cc23)cc(OC)c1OC`, the Activity amounted to 56.1% in the assay on HeLa [4]; 4.5% with HeLa [5]; 3.5% in the assay on HeLa [6]; 53.1% with HeLa [7]; 10.5% in the assay with HeLa [8]; 4.2% in the assay on HeLa [9]. Moreover, the Activity with HeLa [10] is reported as 6.5%; in the assay on HeLa [11] it was 1.8%; with HeLa [12], 26%; in the assay on HeLa [13] it was 8.9%. Also, the inhibition on Tubulin (Homo sapiens) turned out to be 65%. Besides, the IC50 at Tubulin [1] stood at 1.6 µM; in the assay on MCF7, 43 nM. On Tubulin [2], this compound returned a Ka of 2.76e+06 M⁻¹. The outcome with HeLa [14] was inactive.

On to `COc1cc(Sc2c[nH]c3ccc(OC(C)C)cc23)cc(OC)c1OC`, for which the IC50 against Tubulin [1] was 19 µM; with MCF7 it was 1500 nM.

In turn, `COc1ccc(/C=C\c2cc(OC)c(OC)c(OC)c2)cc1O` [COMBRETASTATIN A4] registered an IC50 with MCF7 of 17 nM.

Consider `COc1cc(Sc2c[nH]c3ccc(O)cc23)cc(OC)c1OC`, for which the inhibition on Tubulin (Homo sapiens) stood at 26%. In addition, the IC50 was found to be 6.3 µM at Tubulin [1] and 190 nM in the assay with MCF7.

The compound `COc1ccc(-c2ccc(OC)c(=O)cc2)c(OC)c1OC` displayed a Ka on Tubulin [2] of 470000 M⁻¹.

Compound `COc1cc(Sc2c[nH]c3ccccc23)cc(OC)c1OC` yielded an inhibition on Tubulin (Homo sapiens) of 68%. Also, the figures for the IC50 against Tubulin [1] and in the assay with MCF7 were 2.6 µM and 34 nM, respectively. The same compound showed a Ka at Tubulin [2] of 5.21e+06 M⁻¹.

`COc1cc(Sc2c[nH]c3ccc(I)cc23)cc(OC)c1OC`: the inhibition on Tubulin (Homo sapiens) is 61%. For the same compound, the IC50 against Tubulin [1] stood at 2.7 µM; in the assay on MCF7, 68 nM. Also, the Ka on Tubulin [2] came out at 2.31e+06 M⁻¹.

`CCOc1ccc2[nH]cc(Sc3cc(OC)c(OC)c(OC)c3)c2c1` showed an inhibition at Tubulin (Homo sapiens) of 76%. Also, the IC50 came out at 2.1 µM at Tubulin [1] and 16 nM with MCF7.

Consider `COc1cc(Sc2c[nH]c3ccc(F)cc23)cc(OC)c1OC`, for which the inhibition at Tubulin (Homo sapiens) was determined as 39%. In addition, the results for the IC50 at Tubulin [1] and in the assay on MCF7 were 3.3 µM and 160 nM, respectively.

Take `COc1cc(Sc2c(C)[nH]c3ccc(Cl)cc23)cc(OC)c1OC`: at Tubulin (Homo sapiens), the inhibition worked out at 59%. Further, the values for the IC50 on Tubulin [1] and with MCF7 were 2.7 µM and 82 nM, respectively. At Tubulin [2], this compound displayed a Ka of 2.07e+06 M⁻¹.

Turning to `COc1ccccc1Sc1c[nH]c2ccc(Cl)cc12`, the values for the half-maximal inhibitory concentration (IC50) at Tubulin [1] and in the assay on MCF7 were 11 µM and over 2500 nM, respectively.

At Tubulin (Homo sapiens), `COc1ccc2[nH]c(C)c(Sc3cc(OC)c(OC)c(OC)c3)c2c1` registered an inhibition of 69%. For the same compound, the figures for the IC50 on Tubulin [1] and in the assay with MCF7 were 3.3 µM and 18 nM, respectively. Further, on Tubulin [2], the Ka worked out at 6.38e+06 M⁻¹.

Consider `COc1cc(Sc2c[nH]c3ccc([N+](=O)[O-])cc23)cc(OC)c1OC`, for which the IC50 came out at 16 µM on Tubulin [1] and 560 nM with MCF7.

`COc1cc(Sc2c(C)[nH]c3ccccc23)cc(OC)c1OC` displayed an inhibition at Tubulin (Homo sapiens) of 61%. Further, the IC50 came to 6.8 µM against Tubulin [1] and 46 nM in the assay on MCF7. On Tubulin [2], the Ka was determined as 5.5e+06 M⁻¹.

Turning to `COc1cc(Sc2c[nH]c3ccc(C)cc23)cc(OC)c1OC`, the inhibition at Tubulin (Homo sapiens) worked out at 56%. Besides, the results for the 50% inhibitory concentration (IC50) against Tubulin [1] and in the assay on MCF7 were 2.7 µM and 16 nM, respectively. Moreover, at Tubulin [2], the Ka stood at 1.96e+06 M⁻¹.
